Screening data (PubChem)
Most compounds without a hit are left out; they make up all but 3.5% or so of the library.
RGS4 block: inhibitors of human RGS4 | AID 463165 | B-score at 10 µM | P49798 | HEK293 M3R/RGS4 inducible, Fluo-4 calcium flux; stronger effect = higher value; triggered by carbachol at its EC20 | 0.45% of 310,000 active;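 active means B-score, a plate-corrected calcium signal, over three deviations above library mean, with baseline fluorescence within five deviations of library mean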;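 further: RGS4 expression induced by doxycycline in cells with stable M3 receptor; B-score is computed from the integrated fluorescence ratio over baseline after carbachol; higher B-score means a larger calcium signal and so more RGS4 inhibition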
Target sequence (P49798 whole entry, looked up): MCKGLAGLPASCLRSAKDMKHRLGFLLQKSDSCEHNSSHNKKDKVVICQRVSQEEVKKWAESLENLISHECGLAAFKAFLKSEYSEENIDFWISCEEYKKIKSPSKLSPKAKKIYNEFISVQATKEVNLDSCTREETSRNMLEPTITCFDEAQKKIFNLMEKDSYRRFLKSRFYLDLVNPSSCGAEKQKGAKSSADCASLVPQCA
MrgX1 PAM: human MrgX1 positive allosteric modulation, primary screen. Q96LB2. MrgX1-HEK293, Fluo-4 calcium flux, FDSS; stronger effect = higher value. 0.63% of 310,000 active. B-score at 10 µM. AID 588675;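 active means plate-corrected calcium response at least 3 library SD above typical, normal starting fluorescence, not activating the receptor alone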;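 further: compound read alongside a low EC10 to EC30 dose of BAM8-22 agonist; peak minus trough fluorescence over baseline measured at the second addition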
Target sequence (Q96LB2 whole entry, looked up): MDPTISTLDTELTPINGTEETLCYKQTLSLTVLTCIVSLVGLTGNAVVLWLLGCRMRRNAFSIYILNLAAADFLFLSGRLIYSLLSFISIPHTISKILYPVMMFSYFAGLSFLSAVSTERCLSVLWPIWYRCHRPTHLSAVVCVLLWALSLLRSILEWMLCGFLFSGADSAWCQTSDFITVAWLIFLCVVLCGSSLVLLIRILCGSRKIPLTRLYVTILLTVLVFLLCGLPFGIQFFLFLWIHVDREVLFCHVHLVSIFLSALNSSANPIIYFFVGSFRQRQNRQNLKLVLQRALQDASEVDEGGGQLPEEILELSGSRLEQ
RGS4 pot: potentiators or activators of RGS4. HEK293 M3R/inducible RGS4, carbachol calcium flux Fluo4; stronger effect = lower value. 0.92% of 310,000 active. B-score at 10 µM;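 active means B-score of the integrated calcium signal more than 4 SD below the library mean, with starting fluorescence not abnormally high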;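 further: negative B-score means reduced calcium response which marks RGS4 activation or potentiation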
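Reagent: ECmax carbachol challenge; Test system: M3R-expressing HEK293 line, RGS4 induced by doxycycline; Schedule: overnight RGS4 induction, 30 min dye load 37 °C, 20 min compound RT; Detection: calcium dye Fluo4 fluorescence; Read-out: Agonist-evoked peak-minus-minimum fluorescence over baseline, integrated ratio, B score.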
MrgX1 ag: agonists of human MrgX1 receptor; 0.44% of 310,000 active; B-score at 10 µM; MrgX1-HEK293 cells, Fluo-4 calcium fluorescence, agonist mode; stronger effect = higher value;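 active means calcium response B-score plate-corrected fluorescence ratio at least 3 library SD, with starting fluorescence B-score inside 5 SD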
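System – MrgX1-expressing HEK293 cells · Incubation – cells plated overnight, dye loaded 0.5 h 37 °C, 0.5 h room temperature · Technique – kinetic Fluo-4 NW fluorescence of intracellular calcium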
MrgX1 antag: antagonists of human MrgX1 receptor; MRGX1-HEK293 calcium flux, Fluo-4, BAM8-22 antagonism; stronger effect = lower value; 1.3% of 310,000 active; Q96LB2; AID 588676; B-score at 10 µM;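 active means calcium-response B-score plate-corrected more than 3 library SD below zero, starting fluorescence within 5 deviations, no agonist response on first addition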;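 further: peak minus trough fluorescence over baseline after final BAM8-22 challenge near maximal dose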
RGS4 block valid: RGS4 inhibitor validation | shares compounds with RGS4 block | HEK293 M3R/RGS4, carbachol calcium Fluo-4 fluorescence; carbachol added at its EC20; 0 = buffer wells, 100 = carbachol control | calcium response, % at 10 µM | 65% of 1,700 active;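 active means duplicate-averaged calcium response above the buffer-only control mean plus 5 SD of those controls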;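 further: integrated fluorescence ratio F max minus min over baseline F0; higher response in RGS4-induced cells means RGS4 inhibition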
M3R Ca ctr: checks RGS4 inhibitor effects in non-induced HEK293 M3R cells; shares compounds with RGS4 block; carbachol calcium Fluo-4; submaximal (EC20) carbachol stimulus; buffer wells 0%, carbachol control wells 100%; activity (percent), % at 10 µM; 20% of 1,900 active; call rule not given here;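 further: RGS4 induction absent so cells express M3R without RGS4; higher means more calcium signal and flags a non-specific hit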
RGS4 inh ctr2: signal in non-induced cells without carbachol, RGS4 inhibitor counter-screen. shares compounds with RGS4 block. HEK293 M3R/RGS4 non-induced, Fluo-4 calcium, no carbachol; normalised: buffer wells 0%, carbachol wells 100%. calcium response (agonist-mode artifact), % at 10 µM. 22% of 1,900 active;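 active means duplicate-averaged calcium rise in uninduced cells above buffer wells' mean plus 5 SD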
Active calls of the source: *; i = inactive; . = not tested or not shown.

SMILES	RGS4 block	MrgX1 PAM	RGS4 pot	MrgX1 ag	MrgX1 antag	RGS4 block valid	M3R Ca ctr	RGS4 inh ctr2
O=C1ON=C(c2ccccc2)/C1=C/c1ccccc1	i	i	i	i	i	i	i	i
Oc1ccc(Nc2nnc(-c3ccc(O)cc3)c3ccccc23)cc1	i	i	i	i	i	.	.	.
COc1ccc(OCC(=O)NNC(=S)NC(=O)C2CC2)cc1	i	i	i	i	i	.	.	.
COc1ccc(NC(=O)CC2SC(=NCc3ccccc3OC)NC2=O)cc1 (stereo not given)	i	i	i	i	i	.	i	i
NC(=O)CSc1nnc(COc2ccc3ccccc3c2)o1	i	i	i	i	i	.	.	.
O=c1oc2ccccc2c(O)c1/C=C1\C=Nc2ccccc21	22*	i	i	i	i	66%*	i	48%*
CCOc1ccc(C(=O)NCC2CCCN2S(=O)(=O)c2cccs2)cc1 (stereo not given)	i	i	i	i	i	.	.	.
Cc1c(NC(=O)Nc2ccc(F)cc2F)c(=O)n(-c2ccccc2)n1C	i	i	i	i	i	.	.	.
O=C(/C=C/c1ccccc1)/C=C/c1ccccc1	6.3*	i	i	i	i	27%*	38%*	i
O=C(/C=C/c1ccc(O)c(O)c1)c1ccc(S(=O)(=O)N2CCCCCC2)cc1	16*	i	i	i	i	23%*	44%*	i
CCOCCCNC(=S)N(CCO)Cc1cc2cc3c(cc2[nH]c1=O)OCCO3	i	i	i	i	i	i	i	i
Cc1ccc(C)c(S(=O)(=O)Nc2ccccc2C(=O)Nc2ccccc2N2CCOCC2)c1	i	i	i	i	i	.	.	.
N#C/C(=C\c1ccc([N+](=O)[O-])o1)C(=O)Nc1ccc(F)cc1	7*	i	i	i	i	20%*	i	i
Cc1ccccc1Cn1cc(NC(=O)c2nc3ncccn3n2)cn1	i	i	i	i	i	.	.	.
CCOC(=O)c1cnc2c(Cl)cccc2c1NCCN(C)C	i	i	i	i	i	.	.	.
NC(=O)c1ccc(NC(=O)COC(=O)CC(NC(=O)c2ccccc2Cl)c2ccccc2)cc1 (stereo not given)	i	i	i	i	i	.	.	.
CCc1ccccc1NC(=O)NNC(=O)CCc1ccc(OC)cc1	i	i	i	i	i	.	.	.
Cc1ccccc1CS(=O)(=O)CCC(=O)NCc1ccc(F)cc1Cl	i	i	i	i	i	.	.	.
O=C(O)c1ccccc1SCC(=O)N1c2ccccc2Sc2ccccc21	i	i	i	i	i	.	.	.
O=C(CSc1nc2ccccc2[nH]1)N=Nc1c(O)[nH]c2ccccc12	5*	i	i	i	i	i	i	i
Cc1nnc(SCc2nc(N)nc(Nc3ccccc3)n2)s1	5.4*	i	i	i	i	14%*	i	i
S=C(Nc1ccccc1)Nc1nc2ccccc2n1CCOc1ccc(Cl)cc1	6.2*	i	i	i	i	16%*	34%*	i
Cc1ccc(-c2cc(-c3ccc4c(c3)OCO4)c(C#N)c(N)n2)o1	8.8*	i	i	i	i	i	i	i
CCOc1cc(/C=C2/C(=O)NN(c3cccc(Cl)c3)C2=O)ccc1O	5.7*	i	i	i	i	5.0%*	i	20%*
O=C1C=C(NC2=CC3OC(c4ccccc4)OCC3OC2=O)CCC1 (stereo not given)	7.7*	i	i	i	i	36%*	i	i
SMILES	RGS4 block	MrgX1 PAM	RGS4 pot	MrgX1 ag	MrgX1 antag	RGS4 block valid	M3R Ca ctr	RGS4 inh ctr2
O=C(NCCCn1ccnc1)/C(=C\c1ccc(Br)cc1)NC(=O)c1ccccc1F	i	i	i	i	i	.	.	.
O=c1[nH]c(/C=C/c2ccc(Br)cc2)nc2ccccc12	i	i	i	i	i	.	.	.
COc1ccc(CN2C(=O)c3cccnc3C2=O)cc1S(=O)(=O)N(C)Cc1ccco1	i	i	i	i	i	.	.	.
COc1ccc(/C=C2/SC(=S)N(Cc3ccccc3)C2=O)cc1O	5*	i	i	i	i	24%*	i	20%*
COc1ccc(C2CC(c3cccs3)=NN2S(=O)(=O)c2ccc(C)cc2)cc1 (stereo not given)	6.2*	i	i	i	i	17%*	i	i
Cc1cccc(N2CCN(C(=O)c3ccc4c(c3)OCCO4)CC2)c1C	i	i	i	i	i	.	.	.
CCN(CC)CCNc1ncnc2c1[nH]c1ccc(OC)cc12	i	i	i	i	i	.	.	.
Cc1cccc2c1N(CCCOc1ccc(C(C)(C)C)cc1)C(=O)C2=O	i	i	i	i	i	.	.	.
O=C1c2[nH]nc(-c3ccccc3O)c2C(c2ccccc2)N1Cc1ccco1 (stereo not given)	12*	i	i	i	i	6.0%*	i	i
Cc1nc(SCC(=O)O)c2oc3ccccc3c2n1	i	i	i	i	i	.	.	.
CCOc1ccc(/C=C/[N+](=O)[O-])c2ccccc12	23*	i	i	42*	i	45%*	i	27%*
CNS(=O)(=O)c1cccc(C(=O)OCC(=O)N2CCCC2)c1	i	i	i	i	i	.	.	.
O=S(=O)([O-])C(c1ccccc1)[n+]1ccccc1 (stereo not given)	i	i	i	i	i	.	.	.
CN(NC1OC(=O)c2ccccc21)c1ccccc1[N+](=O)[O-] (stereo not given)	i	i	i	i	i	.	.	.
O=C(/C=C/c1cccc(F)c1)Nc1ccc(S(=O)(=O)Nc2ncccn2)cc1	5.1*	i	i	i	i	7.0%*	i	i
CSc1n[nH]c2nc3c(c(=O)n12)C1(CCCCC1)Cc1ccccc1-3	4.7*	i	i	i	i	12%*	i	i
Cc1cc(C)c2sc(NNC(=O)c3ccc(S(=O)(=O)N4CCc5ccccc5C4)cc3)nc2c1	i	i	i	i	i	.	i	i
COCCNC(=O)[C@H]1N2C(=O)c3ccccc3C2SC1(C)C (stereo not given in full)	i	i	i	i	i	.	.	.
